Laboratory results taken from ChEMBL document CHEMBL1817571, “Design and synthesis of new prostaglandin D₂ receptor antagonists” (Bioorg Med Chem, 2011).

Legend:
[1] = Oral bioavailability in rat at 10 mg/kg; format: ADME, organism-based; settings: in vivo
How it was run: (§1)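 Fasted male rats (n = 3) received 1 mg/kg iv or 10 mg/kg po. Jugular vein blood was drawn with a heparinized syringe at pre-dose and 2 (iv only), 5, 15 and 30 min, and 1, 2, 4, 6 and 8 h. Plasma was obtained by centrifugation at 4 °C and stored at −80 °C. AUC, Cmax, T1/2, Vss and CL came from the plasma concentration–time course. BA was derived from dose-normalized AUCpo/AUCiv.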

[2] = Total clearance in rat at 1 mg/kg, iv; format: ADME, organism-based; design: dose 1 mg/kg, route intravenous; settings: in vivo; how it was run: as §1
[3] = AUClast in rat at 10 mg/kg, po; format: ADME, organism-based; design: dose 10 mg/kg, route oral, time 0 - last; settings: plasma; how it was run: as §1
[4] = target: T1, Prostaglandin E2 receptor EP1 subtype (Mus musculus, UniProt P35375); test: Displacement of [3H]PGE2 from mouse prostaglandin EP1 receptor expressed in CHO cells after 20 mins by liquid scintillation counting
T1 sequence (P35375 whole entry): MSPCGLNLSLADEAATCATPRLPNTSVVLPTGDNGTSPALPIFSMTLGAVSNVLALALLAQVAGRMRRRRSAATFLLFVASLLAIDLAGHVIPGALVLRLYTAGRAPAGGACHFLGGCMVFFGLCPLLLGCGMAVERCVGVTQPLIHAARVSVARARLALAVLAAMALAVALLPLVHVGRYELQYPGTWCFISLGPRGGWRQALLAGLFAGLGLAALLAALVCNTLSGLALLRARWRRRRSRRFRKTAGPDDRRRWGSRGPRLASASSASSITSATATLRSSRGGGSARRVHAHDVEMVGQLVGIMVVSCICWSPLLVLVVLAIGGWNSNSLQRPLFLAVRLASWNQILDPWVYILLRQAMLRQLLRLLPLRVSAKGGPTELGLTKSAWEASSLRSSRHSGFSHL

[5] = Cmax in rat at 10 mg/kg, po; format: ADME, organism-based; design: dose 10 mg/kg, route oral; settings: in vivo; how it was run: as §1
Thromboxane A2 receptor = target: T2, Thromboxane A2 receptor (Homo sapiens, UniProt P21731); test: Displacement of [3H]-SQ29548 from human prostanoid TP receptor expressed in CHO cells after 30 mins by liquid scintillation counting
T2 sequence (P21731 whole entry): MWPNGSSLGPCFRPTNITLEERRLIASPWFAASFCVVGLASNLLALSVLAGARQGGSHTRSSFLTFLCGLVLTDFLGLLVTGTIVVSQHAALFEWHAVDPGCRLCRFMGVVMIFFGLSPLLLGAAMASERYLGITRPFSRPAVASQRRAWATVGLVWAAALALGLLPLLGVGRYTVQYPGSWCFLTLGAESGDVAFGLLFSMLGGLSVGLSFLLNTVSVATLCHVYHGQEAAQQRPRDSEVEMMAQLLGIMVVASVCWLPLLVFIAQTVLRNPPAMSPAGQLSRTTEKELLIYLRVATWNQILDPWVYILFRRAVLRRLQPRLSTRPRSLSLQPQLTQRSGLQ

[6] = target: T3, Prostaglandin E2 receptor EP3 subtype (Mus musculus, UniProt P30557); test: Displacement of [3H]PGE2 from mouse prostaglandin EP3alpha receptor expressed in CHO cells after 60 mins by liquid scintillation counting; format: cell-based
T3 sequence (P30557 whole entry): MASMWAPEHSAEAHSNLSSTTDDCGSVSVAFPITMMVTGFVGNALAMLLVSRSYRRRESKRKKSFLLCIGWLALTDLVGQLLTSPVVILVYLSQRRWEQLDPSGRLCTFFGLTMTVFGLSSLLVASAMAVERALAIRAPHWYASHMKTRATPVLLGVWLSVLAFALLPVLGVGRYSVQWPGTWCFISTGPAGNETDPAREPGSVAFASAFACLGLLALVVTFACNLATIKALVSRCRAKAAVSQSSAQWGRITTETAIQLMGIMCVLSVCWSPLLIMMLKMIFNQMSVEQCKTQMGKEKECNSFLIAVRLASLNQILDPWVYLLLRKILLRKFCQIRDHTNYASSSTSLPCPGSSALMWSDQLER
How it was run: (§2)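 Membranes came from CHO cells stably expressing mEP1, EP2, EP3 or EP4. They were incubated with 2.5 nM [3H]PGE2 and graded test concentrations in 10 mM KH2PO4–KOH (1 mM EDTA, 10 mM MgCl2, 100 mM NaCl, pH 6.0) at room temperature, 20 min for EP1 and 60 min for EP2–4. Reactions were filtered on GF/B, washed with ice-cold buffer, and counted by scintillation. IC50 came by regression, with Ki via Cheng–Prusoff.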

[7] = AUClast in rat at 1 mg/kg, iv; format: ADME, organism-based; design: time 0 - last, dose 1 mg/kg, route intravenous; settings: plasma; how it was run: as §1
[8] = Half life in rat at 10 mg/kg, po; format: ADME, organism-based; design: dose 10 mg/kg, route oral; settings: in vivo; how it was run: as §1
[9] = target: T4, Prostaglandin D2 receptor (Mus musculus, UniProt P70263); test: Antagonist activity at mouse prostanoid DP receptor expressed in CHO cells assessed as inhibition of PGD2-induced intracellular cAMP production; format: functional, cell-based
T4 sequence (P70263 whole entry): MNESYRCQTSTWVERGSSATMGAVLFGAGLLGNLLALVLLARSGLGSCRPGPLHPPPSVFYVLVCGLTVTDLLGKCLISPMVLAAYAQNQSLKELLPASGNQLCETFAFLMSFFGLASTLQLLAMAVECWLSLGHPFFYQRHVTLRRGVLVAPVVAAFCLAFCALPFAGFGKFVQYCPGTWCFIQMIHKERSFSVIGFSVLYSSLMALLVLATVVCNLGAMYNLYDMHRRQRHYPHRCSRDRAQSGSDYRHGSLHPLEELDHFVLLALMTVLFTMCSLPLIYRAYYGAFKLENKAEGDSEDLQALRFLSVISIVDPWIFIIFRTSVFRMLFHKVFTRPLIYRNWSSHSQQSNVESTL
How it was run: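 CHO-mDP cells were seeded at 1×10^5 cells/well and grown 2 days. They were preincubated about 10 min at 37 °C in MEM with 2 µM diclofenac, then about 10 min in MEM with 0.1% BSA, 1 mM IBMX and 2 µM diclofenac. Test compounds at various concentrations plus 10 nM PGD2 were then added for 10 min at 37 °C. Reactions were stopped with 10% TCA, extracted with tri-n-octylamine/chloroform, and cAMP was measured by EIA.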

[10] = target: Prostaglandin E2 receptor EP4 subtype (Mus musculus, UniProt P32240); test: Displacement of [3H]PGE2 from mouse prostaglandin EP4 receptor expressed in CHO cells after 60 mins by liquid scintillation counting; format: cell-based; how it was run: as §2
[11] = target: Prostaglandin E2 receptor EP2 subtype (Mus musculus, UniProt Q62053); test: Displacement of [3H]PGE2 from mouse prostaglandin EP2 receptor expressed in CHO cells after 60 mins by liquid scintillation counting; format: cell-based; how it was run: as §2
[12] = Volume of distribution at steady state in rat at 1 mg/kg, iv; format: ADME, organism-based; design: dose 1 mg/kg, route intravenous; settings: in vivo, read-out: Vdss; how it was run: as §1
[13] = target: T4, Prostaglandin D2 receptor; test: Displacement of [3H]PGD2 from mouse prostanoid DP receptor expressed in CHO cells after 20 mins by liquid scintillation counting
[14] = target: Prostaglandin F2-alpha receptor (Mus musculus, UniProt P43117); test: Displacement of [3H]PGF2alpha from mouse prostanoid FP receptor expressed in CHO cells after 60 mins by liquid scintillation counting; format: cell-based
How it was run: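 CHO-mFP membranes were incubated with 2.5 nM [3H]PGF2α and varied test concentrations in 10 mM KH2PO4–KOH, 1 mM EDTA, 10 mM MgCl2, 100 mM NaCl, pH 6.0, for 60 min at room temperature. Samples were then filtered on GF/B, washed with ice-cold phosphate/NaCl buffer, and counted by scintillation. IC50 came from the regression curve, and Ki = IC50/(1+[L]/Kd).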

Prostacyclin receptor = Prostacyclin receptor (Homo sapiens, UniProt P43119); test: Displacement of [3H]Iloprost from human prostanoid IP receptor expressed in CHO cells after 30 mins by liquid scintillation counting
[15] = Half life in rat at 1 mg/kg, iv; format: ADME, organism-based; design: dose 1 mg/kg, route intravenous; settings: in vivo; how it was run: as §1

Prostaglandin E2 receptor EP2 subtype, sequence (Q62053 whole entry): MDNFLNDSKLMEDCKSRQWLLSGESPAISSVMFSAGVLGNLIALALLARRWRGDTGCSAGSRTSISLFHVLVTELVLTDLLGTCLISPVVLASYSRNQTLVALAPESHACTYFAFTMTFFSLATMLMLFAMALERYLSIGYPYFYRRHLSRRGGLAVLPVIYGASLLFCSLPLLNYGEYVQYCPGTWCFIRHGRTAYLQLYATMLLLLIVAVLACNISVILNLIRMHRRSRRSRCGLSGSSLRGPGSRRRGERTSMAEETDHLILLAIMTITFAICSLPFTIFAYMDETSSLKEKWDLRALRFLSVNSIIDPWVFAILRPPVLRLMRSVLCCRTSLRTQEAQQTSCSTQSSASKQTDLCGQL
Prostaglandin F2-alpha receptor, sequence (P43117 whole entry): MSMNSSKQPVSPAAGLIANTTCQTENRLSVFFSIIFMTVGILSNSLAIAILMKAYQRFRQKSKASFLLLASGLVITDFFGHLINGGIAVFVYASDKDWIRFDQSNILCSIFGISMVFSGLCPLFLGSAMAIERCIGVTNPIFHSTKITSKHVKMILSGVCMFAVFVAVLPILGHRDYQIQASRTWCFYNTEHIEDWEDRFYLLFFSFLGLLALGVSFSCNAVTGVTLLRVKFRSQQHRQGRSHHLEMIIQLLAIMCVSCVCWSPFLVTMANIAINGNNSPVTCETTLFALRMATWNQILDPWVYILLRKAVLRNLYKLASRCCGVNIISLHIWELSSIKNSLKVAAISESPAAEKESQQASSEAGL
Prostaglandin E2 receptor EP4 subtype, sequence (P32240 whole entry): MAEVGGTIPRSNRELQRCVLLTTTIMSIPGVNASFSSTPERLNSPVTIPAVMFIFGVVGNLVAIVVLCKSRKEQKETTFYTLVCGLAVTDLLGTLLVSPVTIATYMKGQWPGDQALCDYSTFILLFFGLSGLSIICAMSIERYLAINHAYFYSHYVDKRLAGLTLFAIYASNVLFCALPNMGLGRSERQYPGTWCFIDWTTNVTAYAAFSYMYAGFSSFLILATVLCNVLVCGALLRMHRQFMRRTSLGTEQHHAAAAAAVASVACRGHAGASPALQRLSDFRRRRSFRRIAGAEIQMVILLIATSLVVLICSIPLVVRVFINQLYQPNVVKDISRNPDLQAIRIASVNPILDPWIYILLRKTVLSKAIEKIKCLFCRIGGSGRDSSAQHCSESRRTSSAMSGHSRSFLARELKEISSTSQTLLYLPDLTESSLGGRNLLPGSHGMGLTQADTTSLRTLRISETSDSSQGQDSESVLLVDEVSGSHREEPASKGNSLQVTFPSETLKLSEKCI
Prostacyclin receptor, sequence (P43119 whole entry): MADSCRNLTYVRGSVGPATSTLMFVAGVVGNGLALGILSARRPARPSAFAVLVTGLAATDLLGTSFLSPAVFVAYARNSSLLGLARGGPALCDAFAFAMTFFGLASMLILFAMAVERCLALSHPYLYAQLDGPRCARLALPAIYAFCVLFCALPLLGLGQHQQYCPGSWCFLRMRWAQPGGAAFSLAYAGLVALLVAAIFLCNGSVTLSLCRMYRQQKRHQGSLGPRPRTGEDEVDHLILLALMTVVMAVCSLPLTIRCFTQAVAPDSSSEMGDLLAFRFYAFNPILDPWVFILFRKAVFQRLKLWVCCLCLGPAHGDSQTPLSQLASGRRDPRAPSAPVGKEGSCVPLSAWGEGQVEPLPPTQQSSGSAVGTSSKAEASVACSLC

Cc1ccc(CC(=O)O)cc1NC(=O)c1ccc(OC[C@@H]2CN(C)c3ccccc3O2)cc1C
bioavailability [1]: 62%
clearance [2]: 3.3 mL/min/kg
AUC(0-t) [3]: 28800 ng·h/mL
Ki [4]: > 10000 nM
Cmax [5]: 8700 ng/mL
Ki (Thromboxane A2 receptor): > 10000 nM
Ki [6]: > 10000 nM
AUC(0-t) [7]: 4600 ng·h/mL
half-life [8]: 5.2 h
IC50 [9]: 4.6 nM
Ki [10]: > 10000 nM
Ki [11]: 170 nM
Vd [12]: 0.61 L/kg
Ki [13]: 31 nM
Ki [14]: > 10000 nM
Ki (Prostacyclin receptor): 2600 nM
half-life [15]: 3.1 h
